A selection: hits, their analogues and other compounds. The true share with any hit is near 3.1%.
KCNK3 inh – human KCNK3 channel inhibition, primary screen; O14649; CHO-KCNK3 thallium flux, FluxOR fluorescence; active compounds read low; B-score at 10 µM; 340,000 tested, 0.84% active; AID 602410;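 active means B-score under library mean minus 4 SD, starting fluorescence ratio at most library mean plus 5 SD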;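 further: more negative B-score means stronger inhibition of thallium flux through KCNK3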
KCNQ1 pot – human KCNQ1 channel potentiation or activation. 310,000 tested, 0.35% active. P51787. B-score at 10 µM. CHO-K1 KCNQ1, thallium flux FluxOR fluorescence; active compounds read high;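 active means fluorescence ratio B-score, a plate-corrected score, at least three library SD, with initial intensity B-score within 5 SD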
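Assay system: CHO-K1 cells stably expressing KCNQ1; Medium: assay buffer with matched DMSO; Also added: K+/Tl+ depolarizing stimulus; Dosing: single dose; Timing: dye 90 min, compound 20 min, room temperature; Measured by: kinetic FluxOR thallium fluorescence, 10-s 1-Hz baseline, 110-s post-stimulus read; Read-out: peak-minus-minimum fluorescence over initial fluorescence, negative-control normalized, B-scored.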
hERG rescue – hERG (human) protection from proarrhythmic block. Q12809. CHO-hERG, FluxOR thallium flux, dofetilide IC70 present. activation (rescue from dofetilide block), less the hit threshold, % at 10 µM. 310,000 tested, 0.51% active. AID 1511;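 active means activation above the mean of controls blocked by dofetilide plus 5 SD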;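 further: thallium influx through hERG after potassium depolarization seen as dye fluorescence rise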
Target sequence (Q12809 whole entry, looked up): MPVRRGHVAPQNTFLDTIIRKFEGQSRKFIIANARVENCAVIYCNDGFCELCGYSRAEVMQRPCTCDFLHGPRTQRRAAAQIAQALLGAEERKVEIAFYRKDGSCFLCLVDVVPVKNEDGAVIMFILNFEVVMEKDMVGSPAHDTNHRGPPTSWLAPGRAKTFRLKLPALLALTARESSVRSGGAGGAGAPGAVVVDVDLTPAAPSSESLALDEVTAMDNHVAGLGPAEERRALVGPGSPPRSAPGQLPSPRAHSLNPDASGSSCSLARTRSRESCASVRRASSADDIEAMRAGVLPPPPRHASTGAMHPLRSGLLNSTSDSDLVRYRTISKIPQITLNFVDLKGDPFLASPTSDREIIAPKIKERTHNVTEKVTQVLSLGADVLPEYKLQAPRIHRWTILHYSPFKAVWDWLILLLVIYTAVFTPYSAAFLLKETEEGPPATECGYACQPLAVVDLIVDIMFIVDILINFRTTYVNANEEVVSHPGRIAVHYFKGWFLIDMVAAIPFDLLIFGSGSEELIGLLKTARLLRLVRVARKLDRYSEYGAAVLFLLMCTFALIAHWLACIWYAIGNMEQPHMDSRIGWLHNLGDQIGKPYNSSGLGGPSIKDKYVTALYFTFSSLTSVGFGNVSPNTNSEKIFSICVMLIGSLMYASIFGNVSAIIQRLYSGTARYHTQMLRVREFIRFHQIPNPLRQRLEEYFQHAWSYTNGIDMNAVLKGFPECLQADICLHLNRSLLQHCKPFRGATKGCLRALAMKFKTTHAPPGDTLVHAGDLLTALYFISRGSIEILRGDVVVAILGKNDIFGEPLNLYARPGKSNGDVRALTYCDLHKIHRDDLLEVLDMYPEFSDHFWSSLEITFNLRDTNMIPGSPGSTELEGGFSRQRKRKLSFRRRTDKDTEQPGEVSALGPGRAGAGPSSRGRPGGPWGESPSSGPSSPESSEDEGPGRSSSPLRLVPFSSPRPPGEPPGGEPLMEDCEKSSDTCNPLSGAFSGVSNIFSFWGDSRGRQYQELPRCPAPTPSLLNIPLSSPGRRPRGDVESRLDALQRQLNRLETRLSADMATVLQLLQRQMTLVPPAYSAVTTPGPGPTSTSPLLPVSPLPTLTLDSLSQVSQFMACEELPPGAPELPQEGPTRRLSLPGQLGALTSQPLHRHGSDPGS
KCNK9 block – inhibitors of human KCNK9 two-pore domain potassium channel | Q9NPC2 | HEK293 KCNK9, FluxOR thallium flux fluorescence; active compounds read low | B-score at 10 µM | 310,000 tested, 1.2% active;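 active means ratio B-score over 3 SD below the library mean, with starting fluorescence within 5 SD of its mean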;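 further: negative B-score means less thallium flux so channel inhibition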
KCNQ1 block – human KCNQ1 channel inhibition | P51787 | CHO-K1 KCNQ1, FluxOR thallium flux fluorescence; active compounds read high | B-score at 10 µM | 310,000 tested, 1.3% active;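 active means compounds whose thallium flux B-score, printed positive for inhibition, exceeds three library SD while starting fluorescence stays within three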;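 further: channel opened by potassium depolarization with thallium stimulus after 20 min compound exposure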
KCNQ1 inh valid – confirmation of human KCNQ1 potassium channel inhibitors; 1,600 tested, 93% active; shares compounds with KCNQ1 block; KCNQ1 cell line, FluxOR thallium flux fluorescence; inhibition, % at 10 µM;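 active means primary screen active, with duplicate mean exceeding buffer control mean plus 3 SD of buffer wells, cut at about 28% in these data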;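 further: 0% = buffer control ratio and 100% = XE991 inhibitor control ratio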
CHO Tl flux – activity in parental CHO cells lacking KCNQ1. fluorescence ratio (Tl flux) at 10 µM. 1,600 tested, 21% active. parental CHO-K1, FluxOR thallium flux fluorescence ratio; active compounds read low; zero means no signal rise above baseline. shares compounds with KCNQ1 block;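 active means mean of duplicate thallium-flux fluorescence ratios in parental host cells more than 5 SD below the buffer control mean, cut at about 0.38 in these data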;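 further: ratio is peak minus minimum fluorescence divided by baseline fluorescence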
KCNQ1 APC inh – human KCNQ1 inhibition validated by electrophysiology; shares compounds with KCNQ1 block; KCNQ1-CHO cells, automated patch clamp current; calls only at 10 µM; 490 tested, 20% active; AID 624120;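 active means KCNQ1 current drop exceeding 3 SD of negative control wells, seen in both duplicate runs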;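 further: steady state current during a 2 s step from -80 to +40 mV; negative values mean current inhibition and positive values mean potentiation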
KCNQ2 inh – rat KCNQ2 inhibition in KCNQ1 inhibitor specificity screen. shares compounds with KCNQ1 block. KCNQ2 cells, FluxOR thallium flux fluorescence. inhibition, % at 10 µM. 1,600 tested, 71% active;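 active means mean percent inhibition of the KCNQ2 thallium signal more than 5 SD above the buffer-only control wells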;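 further: KCNQ2 expressed in CHO cells; 0% = buffer control wells and 100% = XE-991 inhibitor control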
KCNQ1 KCNE1 spec – selectivity of KCNQ1 inhibitors: inhibition of human KCNQ1/KCNE1 channel | 1,600 tested, 77% active | inhibition, % at 10 µM | KCNQ1/KCNE1 cells, FluxOR thallium flux fluorescence | shares compounds with KCNQ1 block | AID 652147;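 active means mean percent inhibition of duplicate wells above the buffer-only control mean plus 3 SD of those controls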;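 further: 0% = buffer only wells and 100% = XE-991 inhibitor control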
KCNK9 block conf – human KCNK9 inhibitor confirmation. shares compounds with KCNK9 block. HEK293 KCNK9 cells, FluxOR thallium flux fluorescence. inhibition, % at 10 µM. 4,900 tested, 43% active. AID 492992;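 active means thallium signal inhibited by more than 5 SD of the compound-free buffer control wells, on both duplicate plates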;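 further: 0% = assay buffer control wells without compound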
Kir21 sel – tests whether KCNK9 modulators also affect mouse Kir2.1; shares compounds with KCNK9 block; Kir2.1 cells, FluxOR thallium flux fluorescence; AID 492993; inhibition, % at 10 µM; 4,900 tested, 4% active;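 active means thallium signal drop more than 5 SD beyond the mean of the no-compound control wells, seen in both duplicate plates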;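 further: signal is fluorescence rise after thallium addition divided by baseline fluorescence; plate controls were assay buffer only for no effect and full block by chlorpromazine control for full effect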
KCNK9 uninduced – second counter-screen for KCNK9 modulators: effect in non-induced cells; 4,900 tested, 40% active; inhibition, % at 10 µM; non-induced KCNK9-HEK293, FluxOR thallium flux; shares compounds with KCNK9 block; AID 492997;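 active means thallium signal drop beyond 5 SD of the untreated control mean, on both duplicate plates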;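 further: plate controls were buffer only IC0 wells for no effect and SID17386958 at its maximal inhibitory level for full effect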
* hit, by the source's call.

How did O=C(CSc1nnc2n1CCCN2C(=S)Nc1ccc(Cl)cc1)c1ccccc1 do in these assays?
KCNK3 inh: inactive; KCNQ1 pot: inactive; hERG rescue: -20.1; KCNK9 block: inactive; KCNQ1 block: 9*; KCNQ1 inh valid: 102.5*; CHO Tl flux: 0.525; KCNQ1 APC inh: inactive; KCNQ2 inh: inactive; KCNQ1 KCNE1 spec: 70.0%*

Results for CCN(CC)CCNCC1C(=O)O[C@@H]2C[C@@]3(C)CCC[C@H](C)C3=C[C@H]12 (stereo partly specified) ?
KCNK3 inh: inactive; KCNQ1 pot: inactive; hERG rescue: -1.4; KCNK9 block: inactive; KCNQ1 block: inactive

What do the screens show for `O=C1[C@@H]2[C@@H]3C[C@@H]([C@H]4ON=C(c5ccc(Cl)cc5Cl)[C@@H]34)[C@@H]2C(=O)N1C1CCCCC1`?
KCNK3 inh: inactive; KCNQ1 pot: inactive; hERG rescue: -8.5; KCNK9 block: inactive; KCNQ1 block: inactive; KCNK9 block conf: inactive; Kir21 sel: inactive; KCNK9 uninduced: inactive

How did CCCCCCCCN1[C@@H](CC(=O)O)c2cc(C(F)(F)F)ccc2S1(=O)=O do in these assays?
KCNK3 inh: inactive; KCNQ1 pot: inactive; hERG rescue: -6.5; KCNK9 block: inactive; KCNQ1 block: inactive

Results for Cc1ccccc1OCC(=O)Nc1ccccc1C(=O)NC1CC1 ?
KCNK3 inh: inactive; KCNQ1 pot: inactive; hERG rescue: -22.2; KCNK9 block: inactive; KCNQ1 block: 10*; KCNQ1 inh valid: 92.0*; CHO Tl flux: 0.499; KCNQ1 APC inh: inactive; KCNQ2 inh: 123.0%*; KCNQ1 KCNE1 spec: 128.5%*

What do the screens show for `Cc1cccc2[nH]c3c(N4CC=C(c5ccc(F)cc5)CC4)ncnc3c12`?
KCNK3 inh: inactive; KCNQ1 pot: inactive; hERG rescue: -14.4; KCNK9 block: inactive; KCNQ1 block: 14*; KCNQ1 inh valid: 162.0*; CHO Tl flux: 0.33*; KCNQ2 inh: 133.7%*; KCNQ1 KCNE1 spec: active

Results for O=C(c1nc2ccc(Cl)cn2c1CNCC[C@@H]1C[C@@H]2C=C[C@H]1C2)N1CCCCCCC1 ?
KCNK3 inh: inactive; KCNQ1 pot: inactive; hERG rescue: -13.6; KCNK9 block: inactive; KCNQ1 block: 9*; KCNQ1 inh valid: 97.5*; CHO Tl flux: 0.466; KCNQ1 APC inh: inactive; KCNQ2 inh: 81.7%*; KCNQ1 KCNE1 spec: 84.0%*; KCNK9 block conf: inactive; Kir21 sel: inactive; KCNK9 uninduced: inactive

How did CCCCCCCCCCCCN1[C@@H](CC(=O)O)c2cc(F)ccc2S1(=O)=O do in these assays?
KCNK3 inh: inactive; KCNQ1 pot: inactive; hERG rescue: -3.8; KCNK9 block: inactive; KCNQ1 block: inactive; KCNK9 block conf: inactive; Kir21 sel: inactive; KCNK9 uninduced: inactive

How did Cc1cccc(NC(=O)CSCC(=O)Nc2cc(S(=O)(=O)N3CCOCC3)ccc2N2CCCC2)c1 do in these assays?
KCNK3 inh: inactive; KCNQ1 pot: inactive; hERG rescue: -5.1; KCNK9 block: inactive; KCNQ1 block: inactive

How did CCn1cnc2c1c(=O)n(CC(=O)NCC(F)(F)F)c(=O)n2Cc1ccccc1 do in these assays?
KCNK3 inh: inactive; KCNQ1 pot: inactive; hERG rescue: -10.9; KCNK9 block: inactive; KCNQ1 block: inactive

What do the screens show for `O=C1CCN(CCc2ccccc2)CCN1CCSc1ccc(Br)cc1`?
KCNK3 inh: inactive; KCNQ1 pot: inactive; hERG rescue: -22.4; KCNK9 block: inactive; KCNQ1 block: inactive; KCNK9 block conf: inactive; Kir21 sel: inactive; KCNK9 uninduced: inactive

What do the screens show for `CCOC(=O)C1CCN(c2ncnc3c2c(-c2ccccc2)cn3-c2ccccc2)CC1`?
KCNK3 inh: inactive; KCNQ1 pot: inactive; hERG rescue: -22.3; KCNK9 block: inactive; KCNQ1 block: 9*; KCNQ1 inh valid: 137.5*; CHO Tl flux: 0.404; KCNQ1 APC inh: inactive; KCNQ2 inh: 104.0%*; KCNQ1 KCNE1 spec: active

What do the screens show for `CC(C)/C=C/CN1CCCC(N2CCN(c3cccc(Cl)c3)CC2)C1` (stereo unspecified)?
KCNK3 inh: inactive; KCNQ1 pot: inactive; hERG rescue: -9.7; KCNK9 block: inactive; KCNQ1 block: inactive; KCNK9 block conf: inactive; Kir21 sel: inactive; KCNK9 uninduced: inactive

Results for CC(C)CCOc1cccc(OCC(=O)Nc2ccncc2)c1 ?
KCNK3 inh: inactive; KCNQ1 pot: inactive; hERG rescue: -14.3; KCNK9 block: inactive; KCNQ1 block: 12*; KCNQ1 inh valid: 106.5*; CHO Tl flux: 0.448; KCNQ1 APC inh: inactive; KCNQ2 inh: inactive; KCNQ1 KCNE1 spec: 40.5%*

What do the screens show for `Cc1ccccc1N1CCN(C2CCCN(C(=O)c3ccc(Cl)s3)C2)CC1` (stereo unspecified)?
KCNK3 inh: inactive; KCNQ1 pot: inactive; hERG rescue: -10.7; KCNK9 block: inactive; KCNQ1 block: inactive; KCNK9 block conf: inactive; Kir21 sel: inactive; KCNK9 uninduced: inactive

Results for COc1cccc(-c2nc(CS(=O)(=O)CC(=O)NCCc3ccccc3)c(C)o2)c1 ?
KCNK3 inh: inactive; KCNQ1 pot: inactive; hERG rescue: -10.4; KCNK9 block: inactive; KCNQ1 block: inactive

Results for COc1ccccc1CNC(=O)C(CCSC)NC(=O)C1CCC(C)CC1 (stereo unspecified) ?
KCNK3 inh: inactive; KCNQ1 pot: inactive; hERG rescue: -11.6; KCNK9 block: inactive; KCNQ1 block: inactive

Results for Oc1c(Br)cc(Br)c(/C=N/n2c(-c3ccccc3)n[nH]c2=S)c1Br ?
KCNK3 inh: inactive; KCNQ1 pot: inactive; hERG rescue: -5.6; KCNK9 block: inactive; KCNQ1 block: 7*; KCNQ1 inh valid: 83.0*; CHO Tl flux: 0.448; KCNQ2 inh: inactive; KCNQ1 KCNE1 spec: inactive; KCNK9 block conf: inactive; Kir21 sel: inactive; KCNK9 uninduced: inactive

How did CCc1ccccc1N1CCN(S(=O)(=O)c2cc(OC)ccc2OC)CC1 do in these assays?
KCNK3 inh: inactive; KCNQ1 pot: inactive; hERG rescue: -15.2; KCNK9 block: inactive; KCNQ1 block: 6*; KCNQ1 inh valid: 106.0*; CHO Tl flux: 0.43; KCNQ1 APC inh: active; KCNQ2 inh: 94.7%*; KCNQ1 KCNE1 spec: 142.0%*

What do the screens show for `Cn1nccc1C(=O)NC1CCCc2c1cnn2-c1ccc(C(C)(C)C)cc1` (stereo unspecified)?
KCNK3 inh: inactive; KCNQ1 pot: inactive; hERG rescue: -13.7; KCNK9 block: inactive; KCNQ1 block: 9*; KCNQ1 inh valid: 94.5*; CHO Tl flux: 0.519; KCNQ1 APC inh: inactive; KCNQ2 inh: 92.7%*; KCNQ1 KCNE1 spec: 43.0%*

Bioassay records: PubChem, Johns Hopkins Ion Channel Center
